Data as given in ChEMBL document CHEMBL1143990, “Design, synthesis and evaluation of antiinflammatory, analgesic and ulcerogenicity studies of novel S-substituted phenacyl-1,3,4-oxadiazole-2-thiol and Schiff bases of diclofenac acid as nonulcerogenic derivatives” (Bioorg Med Chem, 2008).

Legend:
Rattus norvegicus [1] = test: Antiinflammatory activity against carrageenan-induced paw edema in orally dosed Wistar rat after 3 hrs relative to control; format: functional
Outline: (§1)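 Wistar rats of either sex, 100–120 g, fasted 24 h with water available. Compounds were suspended in 1% aqueous CMC and given orally 1 h before 0.1 mL of freshly prepared 1.0% w/v carrageenan was injected subplantar into the right hind paw. Paw volume was measured before and after carrageenan. Change in paw volume is mean ± SD versus vehicle control, by one-way ANOVA with Dunnett's test.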

Rattus norvegicus [2] = test: Antiinflammatory activity against carrageenan-induced paw edema in orally dosed Wistar rat after 1 hr relative to control; format: functional; outline: as §1
Rattus norvegicus [3] = test: Antiinflammatory activity against carrageenan-induced paw edema in orally dosed Wistar rat after 2 hrs relative to control; format: functional; outline: as §1
Mus musculus = test: Analgesic activity against acetic acid-induced writhing in Swiss Albino mouse at 10 mg/kg, po after 25 mins relative to control; format: functional
Outline: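 Mice given compounds orally at 10 mg/kg, suspended in 1% aqueous sodium carboxymethyl cellulose. Vehicle-only controls were run. Acetic acid was used to induce writhing. Writhes were counted over 25 min after treatment and reported as mean ± SEM. Percent inhibition was calculated versus the vehicle control.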

Rattus norvegicus [4] = test: Gastric-ulcerogenic effect in Wistar rat at 50 mg/kg, po; format: ADME, organism-based; design: dose 50 mg/kg, route oral; conditions: in vivo
Outline: (§2)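 Wistar rats of either sex (100–120 g), kept at 25 °C and 50% relative humidity on a 12 h light/dark cycle, fasted 24 h with water ad libitum. Compounds were suspended in 1% aqueous CMC and given orally; controls received vehicle. Ulceration was induced in a stress model with added cold stress. Gastric mucosa was scored, with severity index = treated mean score minus control mean. Ratio of ulcerated animals recorded. Mean ± SEM; one-way ANOVA with Dunnett's test. Tissue examined after H&E staining.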

Rattus norvegicus [5] = test: Gastric-ulcerogenic effect in Wistar rat at 30 mg/kg, po; format: ADME, organism-based; design: dose 30 mg/kg, route oral; conditions: in vivo; outline: as §2
Rattus norvegicus [6] = test: Induction of gastric ulcer in orally dosed Wistar rat assessed as stomach mucosal damage; format: organism-based; conditions: in vivo, po; outline: as §2
Rattus norvegicus [7] = test: Gastric-ulcerogenic effect in Wistar rat at 10 mg/kg, po; format: ADME, organism-based; design: dose 10 mg/kg, route oral; conditions: in vivo; outline: as §2

Structure (SMILES)	Inhibition (Rattus norvegicus [1])	Inhibition (Rattus norvegicus [2])	Inhibition (Rattus norvegicus [3])	inhibition in vivo at 10 mg/kg (Mus musculus)	Activity (Rattus norvegicus [4])	Activity (Rattus norvegicus [5])	Activity (Rattus norvegicus [6])	Activity (Rattus norvegicus [7])	UI (Rattus norvegicus [5])	UI (Rattus norvegicus [7])
O=C(CSc1nnc(Cc2ccccc2Nc2c(Cl)cccc2Cl)o1)c1ccc(Cl)c(Cl)c1	60.39%	30.46%	52.26%	–	–	–	–	–	–	–
O=C(CSc1nnc(Cc2ccccc2Nc2c(Cl)cccc2Cl)o1)c1cccc(O)c1	69.89%	17.94%	44.53%	–	–	–	–	–	–	–
CN(C)c1ccc(/C=N/NC(=O)Cc2ccccc2Nc2c(Cl)cccc2Cl)cc1	69.39%	28.2%	48.75%	–	–	–	–	–	–	–
O=C(CSc1nnc(Cc2ccccc2Nc2c(Cl)cccc2Cl)o1)c1ccc([N+](=O)[O-])cc1	67.19%	20.99%	45.64%	–	–	–	–	–	–	–
O=C(CSc1nnc(Cc2ccccc2Nc2c(Cl)cccc2Cl)o1)c1ccc(O)cc1	71.99%	31.55%	48.91%	68.2%	–	–	–	–	–	–
O=C(Cc1ccccc1Nc1c(Cl)cccc1Cl)N/N=C/C=C/c1ccccc1	72.76%	32.28%	48.81%	45.3%	–	–	–	–	–	–
COc1ccc(/C=N/NC(=O)Cc2ccccc2Nc2c(Cl)cccc2Cl)cc1	73.36%	27.21%	51.88%	53.9%	Non-toxic	Non-toxic	Non-toxic	Non-toxic	–	–
O=C(Cc1ccccc1Nc1c(Cl)cccc1Cl)N/N=C/c1ccc(F)cc1	60.34%	16.64%	41.35%	–	–	–	–	–	–	–
O=C(Cc1ccccc1Nc1c(Cl)cccc1Cl)N/N=C/c1ccc(Br)cc1	80.07%	30.53%	51.72%	68.7%	Non-toxic	Non-toxic	Non-toxic	Non-toxic	–	–
COc1ccc(C(=O)CSc2nnc(Cc3ccccc3Nc3c(Cl)cccc3Cl)o2)cc1OC	72.63%	23.43%	48.63%	51.4%	Non-toxic	Non-toxic	Non-toxic	Non-toxic	–	–
COc1cc(/C=N/NC(=O)Cc2ccccc2Nc2c(Cl)cccc2Cl)cc(OC)c1OC	71.93%	29.11%	50.97%	–	–	–	–	–	–	–
O=C(Cc1ccccc1Nc1c(Cl)cccc1Cl)N/N=C/c1ccccc1O	72.88%	31.38%	46.96%	60.5%	Non-toxic	Non-toxic	Non-toxic	Non-toxic	–	–
O=C(CSc1nnc(Cc2ccccc2Nc2c(Cl)cccc2Cl)o1)c1ccc(Br)cc1	71.05%	26.02%	45.16%	55%	–	–	–	–	–	–
O=C(CSc1nnc(Cc2ccccc2Nc2c(Cl)cccc2Cl)o1)c1cccc([N+](=O)[O-])c1	60.39%	28.34%	49.47%	–	–	–	–	–	–	–
Cc1ccc(/C=N/NC(=O)Cc2ccccc2Nc2c(Cl)cccc2Cl)cc1	68.62%	20.99%	43.09%	–	–	–	–	–	–	–
O=C(Cc1ccccc1Nc1c(Cl)cccc1Cl)N/N=C/c1cccc([N+](=O)[O-])c1	69.79%	20.87%	47.02%	–	–	–	–	–	–	–
O=C(Cc1ccccc1Nc1c(Cl)cccc1Cl)N/N=C/c1ccc(O)cc1	70.94%	16.28%	38.14%	–	–	–	–	–	–	–
COc1cccc(C(=O)CSc2nnc(Cc3ccccc3Nc3c(Cl)cccc3Cl)o2)c1	74.23%	23.8%	52.09%	66.9%	Non-toxic	Non-toxic	Non-toxic	Non-toxic	–	–
O=C(Cc1ccccc1Nc1c(Cl)cccc1Cl)N/N=C/c1ccccc1Cl	60.99%	13.54%	40.2%	–	–	–	–	–	–	–
O=C([O-])Cc1ccccc1Nc1c(Cl)cccc1Cl.[Na+] [DICLOFENAC SODIUM]	71.3%	28.69%	48.99%	64.7%	–	–	–	–	2.1	1.8
